# Tests used:
# [1] = system: patients with advanced cancer; assay: Phase I dose-escalation safety and tolerability; assay type: in vivo, human
# Method in brief: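 Single-center oral once-daily escalation. Part A used 3+3 cohorts starting at 1/12th of the allometrically scaled rat LOAEL. Part B used single-patient cohorts, expanded to 3+3 after ≥Grade 2 drug-related toxicity in cycle 1. AEs were graded by NCI CTCAE v3. DLT was a treatment-related Grade ≥3 nonhematologic or Grade ≥4 hematologic cycle-1 AE. MTD was the next lower dose after ≥2 DLTs in a cohort.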
# [2] = Phase I plasma pharmacokinetics of ENMD-1198 in cancer patients
# [3] = single oral dose 425 mg/m^2/day, n=5
smiles,measurement,setting,value
"COc1cc2c(cc1C(N)=O)CC[C@@H]1[C@@H]2CC[C@]2(C)C=CC[C@@H]12 [ENMD-1198, 2-methoxyestra-1,3,5(10)16-tetraene-3-carboxamide]",Drug-related Grade 3/4 toxicities,[1]; 5–425 mg/m^2/d dose range,No drug-related Grade 3/4 toxicities
same,Recommended phase II dose (RP2D),[1]; oral once daily,425 mg/m^2/d
same,Maximum tolerated dose (MTD),"[1]; oral once daily, cancer patients",425 mg/m^2/day
same,Life-threatening AEs or treatment-related deaths,[1]; whole study,No life-threatening AEs or treatment-related deaths
same,Accumulation after multiple doses,"[2]; human, in vivo",3 fold
same,Dose proportionality of plasma exposures,"[2]; human, in vivo",increased proportionally with dose
same,Mean terminal half-life,"[2]; human, in vivo",15 h
same,Tmax,"[2]; human, in vivo, po",1 to 2 h
same,AUC0–24hr,"[2]; human, in vivo, po, 5 mg/m2",312.35 ± 175.38 ng·h/mL
same,Cmax,"[2]; human, in vivo, po, 5 mg/m2",68.75 ± 48.50 ng/mL
same,Half-life,"[2]; human, in vivo, po, 5 mg/m2",12.16 ± 4.22 h
same,Tmax,"[2]; human, in vivo, po, 5 mg/m2",1.25 ± 0.50 h
same,AUC0–24hr,"[2]; human, in vivo, po, 10 mg/m2",1073.83 ± 156.28 ng·h/mL
same,Cmax,"[2]; human, in vivo, po, 10 mg/m2",141.20 ± 28.47 ng/mL
same,Half-life,"[2]; human, in vivo, po, 10 mg/m2",10.57 ± 4.42 h
same,Tmax,"[2]; human, in vivo, po, 10 mg/m2",1.67 ± 0.58 h
same,AUC0–24hr,"[2]; human, in vivo, po, 20 mg/m2",2138.07 ± 384.60 ng·h/mL
same,Cmax,"[2]; human, in vivo, po, 20 mg/m2",418.66 ± 72.53 ng/mL
same,Half-life,"[2]; human, in vivo, po, 20 mg/m2",11.03 ± 1.85 h
same,Tmax,"[2]; human, in vivo, po, 20 mg/m2",1.33 ± 0.58 h
same,AUC0–24hr,"[2]; human, in vivo, po, 30 mg/m2",3914.43 ± 1336.73 ng·h/mL
same,Cmax,"[2]; human, in vivo, po, 30 mg/m2",677.80 ± 125.78 ng/mL
same,Half-life,"[2]; human, in vivo, po, 30 mg/m2",19.45 ± 7.66 h
same,Tmax,"[2]; human, in vivo, po, 30 mg/m2",1.00 ± 0.00 h
same,AUC0–24hr,"[2]; human, in vivo, po, 40 mg/m2",3616.23 ± 1880.32 ng·h/mL
same,Cmax,"[2]; human, in vivo, po, 40 mg/m2",675.83 ± 280.76 ng/mL
same,Half-life,"[2]; human, in vivo, po, 40 mg/m2",8.98 ± 4.22 h
same,Tmax,"[2]; human, in vivo, po, 40 mg/m2",1.33 ± 0.58 h
same,AUC0–24hr,"[2]; human, in vivo, po, 60 mg/m2",4901.00 ng·h/mL
same,Cmax,"[2]; human, in vivo, po, 60 mg/m2",1032.20 ng/mL
same,Half-life,"[2]; human, in vivo, po, 60 mg/m2",11.82 h
same,Tmax,"[2]; human, in vivo, po, 60 mg/m2",1.00 h
same,AUC0–24hr,"[2]; human, in vivo, po, 120 mg/m2",10387.00 ng·h/mL
same,Cmax,"[2]; human, in vivo, po, 120 mg/m2",1823.10 ng/mL
same,Half-life,"[2]; human, in vivo, po, 120 mg/m2",10.66 h
same,Tmax,"[2]; human, in vivo, po, 120 mg/m2",1.00 h
same,AUC0–24hr,"[2]; human, in vivo, po, 180 mg/m2",14789.00 ng·h/mL
same,Cmax,"[2]; human, in vivo, po, 180 mg/m2",2904.10 ng/mL
same,Half-life,"[2]; human, in vivo, po, 180 mg/m2",29.80 h
same,Tmax,"[2]; human, in vivo, po, 180 mg/m2",1.00 h
same,AUC0–24hr,"[2]; human, in vivo, po, 240 mg/m2",16277.00 ng·h/mL
same,Cmax,"[2]; human, in vivo, po, 240 mg/m2",2559.90 ng/mL
same,Half-life,"[2]; human, in vivo, po, 240 mg/m2",16.15 h
same,Tmax,"[2]; human, in vivo, po, 240 mg/m2",1.00 h
same,AUC0–24hr,"[2]; human, in vivo, po, 320 mg/m2",42184.00 ng·h/mL
same,Cmax,"[2]; human, in vivo, po, 320 mg/m2",3851.00 ng/mL
same,Half-life,"[2]; human, in vivo, po, 320 mg/m2",9.70 h
same,Tmax,"[2]; human, in vivo, po, 320 mg/m2",2.00 h
same,AUC0–24hr,"[2]; human, in vivo, po, 550 mg/m2",45223.33 ± 18198.49 ng·h/mL
same,Cmax,"[2]; human, in vivo, po, 550 mg/m2",4319.67 ± 2006.78 ng/mL
same,Half-life,"[2]; human, in vivo, po, 550 mg/m2",17.93 ± 4.11 h
same,Tmax,"[2]; human, in vivo, po, 550 mg/m2",1.67 ± 0.58 h
same,AUC0–24hr,[2]; [3],24816.06 ± 14612.08 ng·h/mL
same,Cmax,[2]; [3],2420.94 ± 1098.82 ng/mL
same,Half-life,[2]; [3],18.40 ± 13.04 h
same,Tmax,[2]; [3],6.20 ± 9.96 h

# Reference: PMC4331064 (Investigational new drugs, 2010)
